Screening data (PubChem)
C8 TRAIL sens: caspase-8 TRAIL sensitization; NB7+C8 cells + TRAIL, ATPlite viability luminescence; inhibition (viability loss, TRAIL sensitization), % at 10 µM; 1% of 360,000 active;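 active = compounds causing at least 50% loss of cell viability in the single-dose screen, relative to plate controls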
FLuc inh counter: inhibits firefly luciferase, flagging false hits in luciferase inhibition screens; P08659; inhibition, % at 10 µM; 1.5% of 200,000 active; ATPLite firefly luciferase biochemical luminescence, 10 min;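 active = inhibition above about 50% when tested at 10 µM, limit read from the data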
Target sequence (P08659 whole entry, looked up): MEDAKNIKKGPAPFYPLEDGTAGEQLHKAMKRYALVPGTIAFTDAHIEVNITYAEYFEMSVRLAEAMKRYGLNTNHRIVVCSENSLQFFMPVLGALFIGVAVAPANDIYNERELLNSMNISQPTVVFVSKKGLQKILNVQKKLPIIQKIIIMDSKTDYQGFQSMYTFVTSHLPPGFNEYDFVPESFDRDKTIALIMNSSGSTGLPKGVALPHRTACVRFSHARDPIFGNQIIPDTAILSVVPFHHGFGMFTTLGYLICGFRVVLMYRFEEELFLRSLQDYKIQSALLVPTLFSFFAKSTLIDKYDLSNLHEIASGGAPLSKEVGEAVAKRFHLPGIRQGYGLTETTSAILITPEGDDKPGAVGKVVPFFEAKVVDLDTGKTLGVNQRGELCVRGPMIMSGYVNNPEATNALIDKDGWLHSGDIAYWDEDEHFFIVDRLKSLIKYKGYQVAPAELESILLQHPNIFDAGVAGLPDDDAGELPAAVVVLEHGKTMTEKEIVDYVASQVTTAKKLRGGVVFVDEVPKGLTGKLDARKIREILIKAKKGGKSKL
NF-kB expr up: NF-kB expression increase, human neuronal cells; NF-kB reporter expression; active compounds read high; fold change at 12.5 µM; 1.6% of 190,000 active; AID 1239; in the data active = fold change above about 3.3
APP 5'UTR act: activates APP 5'UTR luciferase reporter; SH-SY5Y APP 5'UTR luciferase reporter, luminescence; zero percent = DMSO vehicle wells; activation, % at 2 µM; 1% of 190,000 active; AID 1276;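 active = activation above a set limit, based on mean plus 3 SD of controls, cut at about 140% in these data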
FLuc stim CS: firefly luciferase counter-screen for stimulation assays; 200,000 tested, under 10 active; ATPlite luciferase biochemical, luminescence, 10 min; 0 = ATP-free wells, 1 = DMSO control; activation factor at 10 µM;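 active = luciferase activation factor, scaled between plate controls, of at least 2 with compound at 10 µM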
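Assay system – cell-free luciferase reagent · Medium – PBS-based ATP solution · Dosing – test compounds dosed from 2 mM stocks in 100% DMSO · Timing – 10 min, room temperature · Technique – light output (luminescence) · Measure – luminescence gain marking luciferase activators · Controls – No-ATP low control, compound-free enzyme-plus-ATP high control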
PPC-1+TRAIL kill: PPC-1 cancer cell killing with TRAIL present | PPC-1 cells + TRAIL, ATPLite viability luminescence | cell killing (% activity), % at 4 µM or 5 µM | 0.41% of 220,000 active | AID 1443;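 active = cell killing above 50% in the first pass at 4 µM, then a duplicate retest at 5 µM averaging 50% or more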
PPC1 cytotox: kills PPC-1 cells; shares compounds with PPC-1+TRAIL kill; PPC-1 viability, ATPlite luminescence, overnight; cytotoxicity, % at 5 µM; 50% of 1,200 active; AID 1447;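 active = reconfirmed compounds whose average cytotoxicity reaches 50% or more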
Numbers stand for hits; n = inactive; x = not tested or not shown. Rows were chosen to be rich in hits. Some 2.2% of all compounds tested hit in one or more screens of this group.

SMILES	C8 TRAIL sens	FLuc inh counter	NF-kB expr up	APP 5'UTR act	FLuc stim CS	PPC-1+TRAIL kill	PPC1 cytotox
COc1ccc(Cn2cc(CN3CC(N4CCN(Cc5ccccc5F)CC4)CS3(=O)=O)nn2)cc1 (stereo not given)	n	x	x	x	x	x	x
CCOC(=O)CCC(NC(=O)c1cncc(O)c1)C(=O)OCC (stereo not given)	n	n	n	n	n	n	x
Cc1ccc(C(=O)/C=C/Nc2ccccc2C(N)=O)cc1	90.2	96.7	6.74	174.2	n	93.0	92.6
COC(=O)[C@]12CCCCC=C1N(Cc1ccc3c(c1)OCO3)C(=O)[C@H](CC(=O)NCc1cccc3ccccc13)C2	n	x	x	x	x	x	x
O=C(NCc1cccs1)C1C(=O)Nc2ccccc2C(=O)N1C1CCCC1 (stereo not given)	n	x	x	x	x	x	x
C/C=C/c1cccc(-c2nc(C(=O)N3CCCCC3)cc3c2[C@@H](CCO)N(C(=O)NC(C)C)C3)c1	n	x	x	x	x	x	x
CCNC(=S)NNC(=O)c1cc(-c2ccc(OCC)cc2)nc2ccccc12	86	98	5.5	n	n	93	93
COc1ccc(N2CCN(c3nc(=S)n(-c4ccccc4)c(C)c3C(C)=O)CC2)cc1	n	n	n	n	n	n	n
C[C@H](NC(=O)[C@@H]1CCCN1C(=O)[C@@H]1CCCN1C(=O)c1cccc2ccccc12)c1ccccc1	n	x	x	x	x	x	x
COC(=O)c1cc(=O)nc(NNC(C)=O)s1	n	x	x	x	x	x	x
CCC(=O)OCC(=O)N=c1sccn1Cc1ccc(C)cc1	n	x	x	x	x	x	x
COc1ccc(-c2cn3c4c(sc3n2)CCCC4)cc1	79	91	7.4	n	n	76	74
Cc1noc(C)c1C(=O)N(C)C[C@@H]1OCc2ccccc2-c2c(n(C)c3ccccc23)C(=O)N([C@H](C)CO)C[C@H]1C	n	x	x	x	x	x	x
COc1ccc(/C(N)=N/OC(=O)c2cccc([N+](=O)[O-])c2)cc1OC	n	n	n	x	n	n	x
O=C(NCc1ccccn1)c1cc(-c2ccc(-c3ccccc3)cc2)nc2ccccc12	82	88	n	n	n	61	61
Cc1c(NC(=O)c2cc(-n3cnnc3)ccc2Cl)cccc1-c1nc2ccccc2s1	78	79	n	n	n	61	58
CCOC(=O)[C@]12CCCC=C1N(CCc1ccc(OC)c(OC)c1)C(=O)[C@H](CC(=O)N1CCCC1)C2	n	x	x	x	x	x	x
C[C@@H]1CN([C@H](C)CO)C(=O)CCCn2cc(nn2)CO[C@H]1CN(C)C(=O)c1ccccc1	n	x	x	x	x	x	x
CCOC(=O)N1CCN(C(=O)C[C@@H]2C[C@@]3(C(=O)OC)CCCCC=C3N(Cc3cccc4ccccc34)C2=O)CC1	n	x	x	x	x	x	x
c1ccc(-c2ccc3ccccc3n2)cc1	n	x	x	x	x	x	x
Cc1ccc(N2C(=O)c3ccccc3C2O)nc1 (stereo not given)	x	79.9	n	n	n	53.5	54.1
CCCCN1C(=O)/C(=C2\SC(N3CCCCC3)=NC2=O)c2ccccc21	n	54.6	n	n	n	n	n
O=c1c2ccccc2ncn1CCCOc1ccccc1[N+](=O)[O-]	n	n	n	n	n	n	x
COc1cccc(Cn2cnc(-c3ccccc3OC)c2C2CC2)c1	n	x	x	x	x	x	x
CCC(=O)Nc1cc2nn(-c3ccc(OC)cc3)nc2cc1C	59	69	n	162	n	58	n
SMILES	C8 TRAIL sens	FLuc inh counter	NF-kB expr up	APP 5'UTR act	FLuc stim CS	PPC-1+TRAIL kill	PPC1 cytotox
CC(=O)Nc1sc2c(c1-c1nc3ccccc3s1)CCN(C(C)C)C2	54	n	n	n	n	n	n
O=C(NCc1ccco1)C1CC(=O)N(c2ccc(O)cc2)C1 (stereo not given)	n	n	n	n	n	n	n
Fc1ccccc1NC(=S)Nc1cccc2cnccc12	n	n	n	n	n	n	n
Clc1ccc2nc(-c3ccccc3)c(CC3CCCCC3)n2c1	n	x	x	x	x	x	x
O=C(CCl)N=c1sccn1Cc1ccccc1Cl	95	x	x	x	x	98	95
O=C(Nc1ncccn1)c1cc(-c2ccc(F)cc2)nc2ccccc12	n	n	n	n	n	n	x
Nc1ccc(-c2nnc(-c3ccc(N)cc3)o2)cc1	n	x	x	x	x	x	x
CCCOc1ccc(C(=O)C(c2ccccc2)N2CCOCC2)cc1 (stereo not given)	n	n	n	n	n	n	n
COc1ccc(NC(=O)c2nc3ccccc3s2)cc1	n	60.9	7.53	207.9	n	n	n
Fc1ccc(Cn2c(-c3cscn3)nc3ccccc32)c(Cl)c1	n	n	n	n	n	n	n
COc1cc(SC)ccc1C(=O)Nc1ccc2c(c1)OCO2	n	72.4	7.57	169.5	n	n	n
Cc1ccc2nc(-c3ccc(NC(=O)C4CCCO4)cc3)[nH]c2c1 (stereo not given)	57	82	3.8	n	n	65	64
Cc1ccc2nc(NC(=O)c3ccccn3)sc2c1	90.7	95.3	n	n	n	90.9	88.8
CC(=O)c1cc2cccc(OC3(C)CCN(Cc4ccc(-c5ccccn5)cc4)C3)c2o1 (stereo not given)	n	x	x	x	x	x	x
CC(C)(C)C(=O)N1CCc2cc(-c3csc(N)n3)ccc21	86.5	96.0	n	n	n	82.5	83.1
Cc1cccc(OCCn2c(NC(=O)c3ccco3)nc3ccccc32)c1	n	n	n	n	n	n	n
C[N+](C)(C)CCN1CCc2ccccc21	n	x	x	x	x	x	x
CC(Oc1cccc(Cl)c1)C(=O)Nc1cc(=O)n(C)c(=O)n1C (stereo not given)	n	n	n	n	n	n	n
C/C(=N\Nc1nc2ccccc2[nH]1)c1ccc2c(c1)OCO2	n	n	n	n	n	n	x
C/C(=N/NC(=O)c1cc(C2CC2)[nH]n1)c1cccs1	67	84	n	n	n	60	n
Cc1cc(=O)[nH]c(NN=Cc2cc(Br)ccc2O)n1	n	x	x	x	x	x	x
Cc1ccc(-c2cc(=O)c3ccccc3[nH]2)cc1	n	n	n	n	n	n	x
COc1cc(/C=C(/C(=O)c2cccs2)c2nc3ccccc3[nH]2)cc(OC)c1O	n	77	10	n	n	n	n
Cc1cc2c3c(ccc(C)c3n1)N=CN2c1ccccc1	n	n	n	n	n	n	n
COc1ccc(NC(=O)O/N=C/c2c(C)nn(C(C)(C)C)c2C)cc1	n	x	x	x	x	72	74
SMILES	C8 TRAIL sens	FLuc inh counter	NF-kB expr up	APP 5'UTR act	FLuc stim CS	PPC-1+TRAIL kill	PPC1 cytotox
O=C(Cc1ccccc1)Nc1cc2c(cc1Cl)OCCCO2	n	x	x	x	x	x	x
CCN1CCN(Cc2ccc(NC(=O)c3cc(NC(=O)C(=O)c4c[nH]c5ccccc45)cc(OC)c3)cc2C(F)(F)F)CC1	92.5	x	x	x	x	n	n
c1ccc(-n2nnc3c(N4CCOCC4)ncnc32)cc1	65.8	83.5	n	147.6	n	n	n
Cc1ccc(N/C=C/C(=O)c2cccs2)cc1C	78.3	94.1	6.62	169.9	n	71.4	71.1
COc1cc(/C=C/c2cc(C(=O)O)c3ccccc3n2)ccc1OC(F)F	82.6	x	x	x	x	79.7	79.0
COc1ccc(Nc2c(C3CC3)nc3nc(C)cc(C)n23)cc1	n	x	x	x	x	x	x
CC(C)NC(=O)C1CCCN(S(=O)(=O)c2cccs2)C1 (stereo not given)	n	n	n	n	n	n	n
O=C(Nc1ccc(Cl)cc1)C1Cc2c(-c3ccccc3)ccnc2O1 (stereo not given)	n	x	x	x	x	x	x
CCc1nc(N2CCN(C(C)=O)CC2)c2c3c(sc2n1)CC(C(C)(C)C)CC3 (stereo not given)	n	x	x	x	x	x	x
